This passage reports Diuretic activity, Saluretic activity and Ratio results from ChEMBL document CHEMBL1123499, “Synthesis, saludiuretic, and antihypertensive activity of 6,7-disubstituted 1(2H)- and 3,4-dihydro-1(2H)-phthalazinones” (1986).

Molecules are shown by their SMILES.

Assay [1] is filed under the species Rattus norvegicus. Nature of the assay: Diuretic activity in rats at time intervals of 0-24 hours. It is filed as functional, Urine. In short, it runs like this: (§1)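 Male Sabra rats (170-200 g), starved 18 h, given 50 mg/kg by stomach tube in saline (25 mL/kg load), eight per compound, saline and furosemide controls run alongside. Held two per metabolic cage at 22 °C without food or water. Urine volume measured at 5 and 24 h collections.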

The species entered for assay [2] is Rattus norvegicus. Nature of the assay: Diuretic activity in rats at time intervals of 0-5 hours. It is filed as functional, Urine. In short, it runs like this: as §1
The species entered for assay [3] is Rattus norvegicus. Nature of the assay: Diuretic activity in rats at time intervals of 5-24 hours. The format is functional, Urine. In short, it runs like this:
as §1

For assay [4], the species on record is Rattus norvegicus. Nature of the assay: Saluretic activity in rats after 5-24 hours, as sodium ion concentration in urine. The format is functional. Put shortly: (§2)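 Male Sabra rats (170-200 g), fasted 18 h, dosed orally 50 mg/kg in saline at 25 mL/kg, eight per compound, two per metabolic cage, no food or water. Urine collected 5 and 24 h after dosing and centrifuged. Chloride titrated with Hg(NO3)2/diphenylcarbazone after HNO3 acidification; Na+ and K+ by atomic absorption.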

Assay [5] is filed under the species Rattus norvegicus. Nature of the assay: Saluretic activity in rats after 0-24 hours, as chloride ion concentration in urine. The format is functional. In short, it runs like this: as §2
The species named for assay [6] is Rattus norvegicus. Nature of the assay: Saluretic activity in rats after 0-24 hours, as potassium ion concentration in urine. The format is functional. In short, it runs like this: as §2
Assay [7] is filed under the species Rattus norvegicus. Nature of the assay: Saluretic activity in rats after 0-24 hours, as sodium ion concentration in urine. The format is functional. In short, it runs like this: as §2
The species named for assay [8] is Rattus norvegicus. Briefly: Saluretic activity in rats after 0-5 hours, as chloride ion concentration in urine. It is filed as functional. Put shortly: as §2
The species entered for assay [9] is Rattus norvegicus. Briefly: Saluretic activity in rats after 0-5 hours, as sodium ion concentration in urine. The format is functional. Put shortly: as §2
For assay [10], the species on record is Rattus norvegicus. Nature of the assay: Saluretic activity in rats after 5-24 hours, as chloride ion concentration in urine. It is filed as functional. In short, it runs like this: as §2
The species named for assay [11] is Rattus norvegicus. Nature of the assay: Saluretic activity in rats after 5-24 hours, as potassium ion concentration in urine. The format is functional. In short, it runs like this:
as §2

The species entered for assay [12] is Rattus norvegicus. Nature of the assay: Saluretic activity in rats after 0-5 hours, as potassium ion concentration in urine. It is filed as functional. In short, it runs like this:
as §2

The species entered for assay [13] is Rattus norvegicus. Nature of the assay: Saluretic activity in rats after 0-24 hours, as ratio of Na+/K+ ion concentration in urine. The format is functional. In short, it runs like this:
as §2

The species entered for assay [14] is Rattus norvegicus. Nature of the assay: Saluretic activity in rats after 0-5 hours, as ratio of Na+/K+ ion concentration in urine. The format is functional. Put shortly:
as §2

The species entered for assay [15] is Rattus norvegicus. Nature of the assay: Saluretic activity in rats after 5-24 hours, as ratio of Na+/K+ ion concentration in urine. It is filed as functional. In short, it runs like this:
as §2

In the case of `NS(=O)(=O)c1cc2cnnc(O)c2cc1Cl`, the figures for the Diuretic activity in assay [1], in [2] and in assay [3] were 8.8 mL, 5.6 mL and 3.2 mL, respectively. The Saluretic activity in assay [4] is 4.3 m equiv kg-1; in assay [5], 9.12 m equiv kg-1; in assay [6] it was 5.7 m equiv kg-1; in assay [7] it was 10.44 m equiv kg-1; in assay [8], 4.1 m equiv kg-1; in assay [9] it was 6.14 m equiv kg-1. In addition, the Saluretic activity in assay [10] was 5.02 m equiv kg-1; in assay [11], 3.19 m equiv kg-1; in assay [12], 2.51 m equiv kg-1. Besides, the Ratio in assay [13] is on record as 1.83; in assay [14], 2.44; in [15], 1.35.

Regarding `NS(=O)(=O)c1cc2c(cc1Cl)CNN(Cc1ccccc1)C2=O`, the values for the Diuretic activity in assay [1], in assay [2] and in [3] were 13.2 mL, 6.6 mL and 6.6 mL, respectively. Besides, the Saluretic activity in [4] was found to be 5.7 m equiv kg-1; in assay [5], 13.69 m equiv kg-1; in assay [6] it was 6.79 m equiv kg-1; in assay [7], 12.6 m equiv kg-1; in [8], 8.69 m equiv kg-1; in assay [9], 6.9 m equiv kg-1. Moreover, the Saluretic activity in [10] is on record as 5 m equiv kg-1; in assay [11], 4.18 m equiv kg-1; in assay [12] it was 2.61 m equiv kg-1. The results for the Ratio in [13], in [14] and in assay [15] were 1.86, 2.65 and 1.36, respectively.

Take `NS(=O)(=O)c1cc2c(=O)n(-c3cccc(C(F)(F)F)c3)ncc2cc1Cl`: the figures for the Diuretic activity in assay [1], in assay [2] and in [3] were 6.6 mL, 2.2 mL and 4.4 mL, respectively. Further, the Saluretic activity is reported as 4.31 m equiv kg-1 in [6]; 6.25 m equiv kg-1 in [7]; 2.18 m equiv kg-1 in assay [9]; 3.04 m equiv kg-1 in assay [11]; 1.27 m equiv kg-1 in [12]. Further, the values for the Ratio in [13], in assay [14] and in assay [15] were 1.45, 1.72 and 1.33, respectively.

As for `CN1NCc2cc(S(N)(=O)=O)c(Cl)cc2C1=O`, the values for the Diuretic activity in assay [1], in assay [2] and in assay [3] were 6.1 mL, 2.7 mL and 3.4 mL, respectively. Besides, the Saluretic activity was 4.94 m equiv kg-1 in assay [4]; 8.05 m equiv kg-1 in assay [5]; 4.35 m equiv kg-1 in assay [6]; 7.35 m equiv kg-1 in assay [7]; 2.76 m equiv kg-1 in assay [8]; 2.41 m equiv kg-1 in assay [9]. For the same molecule, the Saluretic activity came to 5.29 m equiv kg-1 in assay [10], 3 m equiv kg-1 in assay [11] and 1.35 m equiv kg-1 in [12]. Further, the Ratio is recorded as 1.69 in [13], 1.78 in [14] and 1.64 in [15].

With `NS(=O)(=O)c1cc2c(cc1Cl)C(=O)N(Cc1ccccc1)NC2`, the figures for the Diuretic activity in [1], in assay [2] and in assay [3] were 7.6 mL, 4 mL and 3.6 mL, respectively. The Saluretic activity in [4] amounted to 5.5 m equiv kg-1; in [5], 10.53 m equiv kg-1; in assay [6], 5.21 m equiv kg-1; in assay [7] it was 9.51 m equiv kg-1; in assay [8] it was 5.14 m equiv kg-1; in assay [9] it was 4.01 m equiv kg-1. The figures for the Saluretic activity in [10], in [11] and in [12] were 5.39 m equiv kg-1, 3.29 m equiv kg-1 and 1.92 m equiv kg-1, respectively. In addition, the Ratio in assay [13] is 1.83; in assay [14] it was 2.1; in [15], 1.67.

As to `NS(=O)(=O)c1cc2c(=O)n(Cc3ccco3)ncc2cc1Cl`, the Diuretic activity in [1] is 2.8 mL; in assay [2], 1.8 mL; in [3], 1 mL. Further, the Saluretic activity in assay [4] came out at 2.4 m equiv kg-1; in assay [5], 5.26 m equiv kg-1; in assay [6] it was 3.74 m equiv kg-1; in assay [7], 6.08 m equiv kg-1; in [8], 3.8 m equiv kg-1; in [9], 3.68 m equiv kg-1. The Saluretic activity is given as 1.46 m equiv kg-1 in [10], 2.16 m equiv kg-1 in assay [11] and 1.58 m equiv kg-1 in assay [12]. Further, the figures for the Ratio in assay [13], in assay [14] and in assay [15] were 1.63, 2.83 and 1.11, respectively.

Consider `NS(=O)(=O)c1cc2c(O)nncc2cc1Sc1ccccc1`, for which the Diuretic activity in assay [1] stood at 7.6 mL; in assay [2] it was 2.9 mL; in [3], 4.7 mL. Besides, the Saluretic activity in assay [4] was determined as 4.97 m equiv kg-1; in [5] it was 8.44 m equiv kg-1; in assay [6], 5.7 m equiv kg-1; in assay [7], 7.87 m equiv kg-1; in [8], 3.97 m equiv kg-1; in [9] it was 2.9 m equiv kg-1. For the same molecule, the Saluretic activity amounted to 4.47 m equiv kg-1 in assay [10], 4.25 m equiv kg-1 in assay [11] and 1.45 m equiv kg-1 in assay [12]. For the same molecule, the Ratio in assay [13] is 1.38; in assay [14], 2; in assay [15], 1.17.

As for `NS(=O)(=O)c1cc2c(cc1Cl)C(=O)N(c1cccc(C(F)(F)F)c1)NC2`, the Diuretic activity in [1] is 6.1 mL; in assay [2], 1.6 mL; in assay [3] it was 4.5 mL. Besides, the Saluretic activity in assay [4] was found to be 5.6 m equiv kg-1; in assay [5], 8.73 m equiv kg-1; in assay [6] it was 4.53 m equiv kg-1; in [7] it was 6.86 m equiv kg-1; in [8], 2.07 m equiv kg-1; in assay [9] it was 1.26 m equiv kg-1. Further, the Saluretic activity was 6.66 m equiv kg-1 in [10], 3.84 m equiv kg-1 in [11] and 0.69 m equiv kg-1 in assay [12]. Further, the results for the Ratio in [13], in assay [14] and in assay [15] were 1.51, 1.82 and 1.46, respectively.

With `Cn1ncc2cc(S(N)(=O)=O)c(Sc3ccccc3)cc2c1=O`, the Diuretic activity in assay [1] came to 5.9 mL; in assay [2] it was 2.1 mL; in assay [3], 3.8 mL. Besides, the Saluretic activity in assay [4] is listed as 6.55 m equiv kg-1; in assay [5] it was 8.31 m equiv kg-1; in [6], 4.62 m equiv kg-1; in assay [7], 8.6 m equiv kg-1; in assay [8], 2.33 m equiv kg-1; in assay [9], 2.05 m equiv kg-1. Further, the Saluretic activity in assay [10] is on record as 5.98 m equiv kg-1; in [11] it was 3.42 m equiv kg-1; in assay [12] it was 1.2 m equiv kg-1. For the same molecule, the Ratio in [13] is on record as 1.86; in [14] it was 1.7; in [15], 1.92.

Turning to `NS(=O)(=O)c1cc2c(cc1Cl)CNN(c1cccc(C(F)(F)F)c1)C2=O`, the Diuretic activity is 11.6 mL in assay [1], 4.9 mL in assay [2] and 6.7 mL in [3]. Moreover, the Saluretic activity in assay [4] is given as 4.9 m equiv kg-1; in [5], 12.6 m equiv kg-1; in [6] it was 5.41 m equiv kg-1; in [7] it was 11.07 m equiv kg-1; in assay [8], 7.91 m equiv kg-1; in [9], 6.17 m equiv kg-1. Further, the Saluretic activity is listed as 4.69 m equiv kg-1 in assay [10], 3.42 m equiv kg-1 in assay [11] and 1.99 m equiv kg-1 in [12]. Besides, the values for the Ratio in assay [13], in assay [14] and in assay [15] were 2.05, 3.1 and 1.43, respectively.

Consider `NS(=O)(=O)c1cc2c(cc1Cl)N=CNS2(=O)=O` [CHLOROTHIAZIDE], for which the figures for the Diuretic activity in assay [1], in [2] and in assay [3] were 11.9 mL, 7.2 mL and 4.7 mL, respectively. The Saluretic activity in assay [4] is listed as 5.03 m equiv kg-1; in assay [5] it was 13.55 m equiv kg-1; in [6], 7.89 m equiv kg-1; in assay [7] it was 12.77 m equiv kg-1; in [8], 8.8 m equiv kg-1; in assay [9] it was 7.74 m equiv kg-1. Besides, the Saluretic activity in assay [10] is listed as 4.75 m equiv kg-1; in assay [11], 4.14 m equiv kg-1; in assay [12], 3.75 m equiv kg-1. The Ratio came to 1.62 in assay [13], 2.06 in [14] and 1.21 in [15].
